The values below come from ChEMBL document CHEMBL1149866, “Cytotoxic diterpenoids from Euphorbia helioscopia” (J Nat Prod, 2008).

In one assay the test system is HeLa. The assay can be described thus: Cytotoxicity against human HeLa cells by MTT method. It counts as functional, cell-based. The procedure, abridged:
(§1)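 HeLa (human cervical carcinoma) and MDA-MB-231 (breast tumor) cells; MTT viability read-out run per a previously published protocol; IC50 determined; adriamycin as positive control.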
On the technique in general: Formazan colour is commonly taken as a measure of viable cells.

Another assay concerns MDA-MB-231. The assay can be described thus: Cytotoxicity against human MDA-MB-231 cells by MTT method. Type of assay: functional, cell-based. The procedure, abridged:
as §1

With `CC(=O)O[C@@H]1C[C@@H](OC(C)=O)C(C)(C)[C@H](O)[C@H]2O[C@@]3(C[C@H](C)[C@H](OC(=O)c4ccccc4)[C@@H]3/C=C/1C)[C@@H](OC(C)=O)[C@H]2C`, the IC50 in the assay with HeLa and with MDA-MB-231 was greater than 10 µM each time.

As for `CC(=O)O[C@@H]1[C@H](C)/C=C/C(C)(C)C(=O)C[C@@H](OC(=O)c2ccccc2)/C(CO)=C/[C@H]2[C@@H](OC(=O)c3ccccc3)[C@H](C)C[C@]12OC(C)=O`, the IC50 in the assay with HeLa and in the assay on MDA-MB-231 was greater than 10 µM throughout.

Take `CC(=O)O[C@H]1[C@@H](C)/C=C/C(C)(C)[C@H](O)C[C@@H](O)/C(C)=C/[C@H]2[C@@H](OC(=O)c3ccccc3)[C@@H](C)C[C@@]21O`: the IC50 in the assay with HeLa and in the assay with MDA-MB-231 was greater than 10 µM each time.

With `CC(=O)O[C@@H]1[C@H]2O[C@@]3(C[C@H](C)[C@H](OC(=O)c4ccccc4)[C@@H]3/C=C(\C)[C@H](OC(C)=O)C[C@@H](OC(C)=O)C1(C)C)[C@@H](OC(C)=O)[C@H]2C`, the IC50 in the assay with HeLa and in the assay on MDA-MB-231 was greater than 10 µM throughout.

As to `CC(=O)O[C@@H]1C[C@@H](OC(C)=O)C(C)(C)/C=C/[C@H](C)[C@H](OC(C)=O)[C@@]2(O)C[C@H](C)[C@H](OC(=O)c3ccccc3)[C@@H]2/C=C/1CO`, the IC50 in the assay on HeLa and in the assay with MDA-MB-231 was greater than 10 µM throughout.

For the compound `CC(=O)O[C@@H]1C[C@@H](O)C(C)(C)/C=C/[C@H](C)[C@H](OC(C)=O)[C@@]2(O)C[C@H](C)[C@H](OC(=O)c3ccccc3)[C@@H]2/C=C/1C` [EUPHORNIN B], the IC50 in the assay on HeLa and with MDA-MB-231 was greater than 10 µM in each case.

On to `CC(=O)O[C@@H]1C[C@@H](OC(C)=O)C(C)(C)/C=C/[C@H](C)[C@H](OC(C)=O)[C@@]2(O)C[C@H](C)[C@H](OC(=O)c3ccccc3)[C@@H]2/C=C/1C` [EUPHORNIN], for which the IC50 in the assay on HeLa was 3.1 µM; in the assay with MDA-MB-231 it was 13.4 µM.

Take `CC(=O)O[C@@H]1[C@H](C)/C=C/C(C)(C)C(=O)C[C@@H](OC(=O)c2ccccc2)/C(C)=C/[C@H]2[C@@H](OC(=O)c3ccccc3)[C@H](C)C[C@]12OC(C)=O` [EUPHOSCOPIN C]: the IC50 in the assay with HeLa and with MDA-MB-231 was greater than 10 µM throughout.

For the compound `CC1=C2C=C3CC[C@@H]4C(C)(C)[C@H](O)CC[C@@]4(C)[C@@H]3C[C@H]2OC1=O` [HELIOSCOPINOLIDE A], the IC50 with HeLa turned out to be 0.11 µM; with MDA-MB-231 it was 2.1 µM.

Broadly, the IC50 is the concentration that inhibits the measured activity by half. A low value points to greater potency in that assay.
